Rows were chosen to be rich in hits. Some 2.1% of all compounds tested hit in one or more screens of this group.
GSTO1 counter = GSTO1 inhibition, counter-screen for RBBP9 inhibitors | P78417 | inhibition, % at 5.96 µM | 1.1% of 300,000 active | recombinant GSTO1, activity-based probe fluorescence polarization;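 active = inhibition above the campaign mean inhibition plus 3 SD, cut at about 35% in these data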;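 note: 0% = GSTO1-1 with DMSO and 100% = wells lacking GSTO1-1 enzyme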
TDP2 inh = blocks human TDP2 phosphodiesterase activity | O95551 | recombinant TDP2, T5PNP hydrolysis, p-nitrophenol absorbance 415 nm | inhibition, % at 12.8 µM | 0.34% of 370,000 active | AID 720702;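 active = inhibition above the mean of all tested compounds plus 3 SD, set per campaign, cut at about 25% in these data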;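 note: 0% = DMSO with enzyme and 100% = buffer with substrate but no TDP2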
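Assay system: recombinant human TDP2 / Reagent: T5PNP substrate at 5 mM, a TopII-DNA adduct mimic / Measured by: epi absorbance from released p-nitrophenol / Evaluation: % inhibition relative to enzyme-containing and enzyme-free wells / Control set: enzyme-free and DMSO wells / Replicates: each compound tested once, singlicate / Schedule: enzyme reaction with compound for 2 h at 37 °C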
Apaf-1 inh = blocks human Apaf-1 apoptosome activity; reconstituted apoptosome caspase-3 activity, DEVD-Rh110 fluorescence; 0.71% of 330,000 active; inhibition, % at 20 µM; active = inhibition of at least 40% at 20 µM;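 note: plate controls were DMSO wells for no effect and DEVD-CHO caspase inhibitor wells for full effect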
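Material: biochemical Apaf-1 apoptosome reconstitution. Medium: Hepes buffer, pH 7.5. Also added: cytochrome c activation, bis-DEVD rhodamine 110 substrate. Timing: 30 min compound preincubation, 50 min activation, room temperature. Measured by: rhodamine 110 fluorescence at Ex 480/Em 540 nm.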
PP1 inh = counter-screen for PP5 inhibitors: inhibitors of human PP1-alpha; 0.9% of 320,000 active; P62136; inhibition, % at 6.7 µM; purified PP1alpha, OMFP fluorescence;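 active = inhibition above the mean inhibition of all tested compounds plus 3 SD, computed separately for each screening campaign, cut at about 15% in these data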
PP5 primary = inhibitors of human protein phosphatase 5 (PP5) | purified PP5c, OMFP substrate fluorescence | 0.18% of 320,000 active | AID 1987 | inhibition, % at 6.7 µM | P53041;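 active = inhibition above the campaign's mean inhibition across all tested compounds plus 3 SD, cut at about 9.5% in these data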;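 note: 0% = DMSO only and 100% = 100 µM cantharidin control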
Target sequence (P53041 whole entry, looked up): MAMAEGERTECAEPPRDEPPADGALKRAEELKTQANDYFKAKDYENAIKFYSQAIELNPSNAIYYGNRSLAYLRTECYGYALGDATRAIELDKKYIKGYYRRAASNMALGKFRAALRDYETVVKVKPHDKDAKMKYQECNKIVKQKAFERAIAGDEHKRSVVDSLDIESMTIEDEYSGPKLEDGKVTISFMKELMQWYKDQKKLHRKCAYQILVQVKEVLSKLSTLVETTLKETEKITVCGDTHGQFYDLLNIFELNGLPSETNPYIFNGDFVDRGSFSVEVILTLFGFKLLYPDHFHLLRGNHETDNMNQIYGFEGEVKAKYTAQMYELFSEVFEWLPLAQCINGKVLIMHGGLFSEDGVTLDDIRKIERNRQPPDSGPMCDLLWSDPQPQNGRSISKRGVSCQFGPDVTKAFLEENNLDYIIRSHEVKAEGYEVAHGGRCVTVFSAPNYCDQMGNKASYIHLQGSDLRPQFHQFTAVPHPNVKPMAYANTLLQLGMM
An asterisk follows results filed as active; x = no result shown.

SMILES	GSTO1 counter	TDP2 inh	Apaf-1 inh	PP1 inh	PP5 primary
CCCCCc1ccc(NC(=O)OCCN2C(=O)CCC23CCC(c2ccccc2)CC3)cc1 (centres undefined)	x	-2	x	x	x
Brc1cccc(CN2CCN(c3ncc(Cc4ccccc4)cn3)CC2)n1	x	3	x	x	x
CCCCNS(=O)(=O)CC1NCc2ccccc21 (centres undefined)	x	-8	x	x	x
CC(C)n1nnnc1C1c2ccccc2OCC(=O)N1Cc1cccc(C(F)(F)F)c1 (centres undefined)	x	0	x	x	x
COCCn1c(SCC(=O)Nc2cccc(OC)c2)nnc1-c1ccc(Cl)cc1	2	-17	-9	-1	2
Cc1ccc(SCC2=NN(c3nc(C)cc(C)n3)C(=O)C2)cc1	37*	-10	18	2	-1
NC(=O)c1ncn([C@@H]2O[C@H](C(=O)N[C@H](Cc3c[nH]c4ccccc34)C(=O)N3CCN(C(=O)N4CCCCC4)CC3)[C@@H](O)[C@H]2O)n1	x	1	x	x	x
COc1cccc(C(=O)Nc2ccc(NC(=O)Cc3ccccc3)cc2)c1	0	-4	-12	17*	1
Cc1csc2nc(O)c(C(=O)NC3CCCCC3)c(=O)n12	-1	2	5	0	-1
Cc1ccccc1NC(=S)N=Nc1c(O)n(C)c2ccc(S(=O)(=O)N3CCOCC3)cc12	36*	-1	-1	5	3
c1ccc(C2Nc3cccc4cccc(c34)N2)cc1	36*	-3	20	4	3
c1ccc(-c2ccc(C3=Nn4c(nnc4-c4ccccc4)SC3)cc2)cc1	x	3	x	x	x
CC(=O)c1ccc([C@H](O)[C@@H](C(=O)N(C)c2ccccc2)C2CC2)cc1	x	4	x	x	x
COc1ccc(-c2ccc(-c3noc(-c4ccco4)n3)c(OC)n2)cc1	-5	-3	-8	16*	-1
Nc1ccc(N2CCN(c3ccc(F)cc3)CC2)cc1	-6	-6	8	3	3
COc1ccccc1/C=N/Nc1cc(C)nc2ccc(C)cc12	-1	-5	22	-3	1
CC1CCN(C(=O)C2CCC(CNS(=O)(=O)c3ccc4c(c3)C(C)(C)C(=O)N4C)CC2)CC1 (centres undefined)	x	-1	x	x	x
Cc1[nH]c2ccccc2c1/C=N/Nc1ccccn1	x	1	x	x	x
CN1C(=O)c2cc(NC(=O)Cc3cccs3)ccc2OC[C@@H]2O[C@@H](CC(=O)N[C@H]3CCN(Cc4ccccc4)C3)CC[C@@H]21	x	0	x	x	x
O=C(COc1ccc(Cl)cc1)NC1=NN(c2ccccc2)C(=O)C1	40*	7	13	0	-4
Nc1ccc(N2CCCCCC2)cc1	78*	x	93*	10	3
OCCN1CCN(C2Cc3cc(Cl)ccc3Sc3ccc(Cl)cc32)CC1 (centres undefined) (tested in a mixture with another compound)	-2	x	10	15*	4
CN(C)c1ccc(C(=O)OCC(=O)NC2CCCCC2)cc1	-3	-13	2	0	-11
N#CCC(=O)N/N=C\c1ccc(OC/C=C/c2ccccc2)cc1	-4	-6	18	17*	1
CCCc1[nH]n(-c2nc3ccccc3s2)c(=O)c1C=NCCCN(CC)CC	-49	11	0	16*	1
SMILES	GSTO1 counter	TDP2 inh	Apaf-1 inh	PP1 inh	PP5 primary
CCOC(=O)c1ccc(N2NC(=O)/C(=C/c3ccc(OC(=O)c4ccco4)c(OC)c3)C2=O)cc1	37*	-3	12	1	2
O=C(O)c1ccc(CSc2nc(-c3ccc(Cl)cc3)cc(C(F)(F)F)n2)cc1	-20	4	21	17*	4
NC(=O)CC(NC(=O)c1ccc(Br)cc1)c1ccc(N2CCN(c3ccccc3)CC2)c([N+](=O)[O-])c1 (centres undefined)	2	1	15	15*	2
Cc1cccnc1NC(=O)c1ccc(S(=O)(=O)N2CCC(C)CC2)cc1	-6	-20	-1	16*	0
COCCNC(=O)C1CCCN(C(=O)c2ccc(C(F)(F)F)nc2C)CC1 (centres undefined)	x	-2	x	x	x
COC(=O)C(C)NC(=S)N1CCN(c2c(F)cc3c(=O)c(C(=O)O)cn(C4CC4)c3c2OC)CC1C (centres undefined)	10	19	-14	16*	3
C[C@H](c1ccccc1)N1C[C@@H](COCc2ccccc2)Oc2cc(N3CC[C@@H](N(C)C)C3)ccc2S1(=O)=O	x	-3	x	x	x
COC(=O)c1cc2c(c3c4cc(OC)ccc4n(S(=O)(=O)c4ccc(OC)cc4)c13)C(=O)N(Cc1ccccc1OC)C2	x	7	x	x	x
Cc1ccc(N(CC(=O)Nc2ccc(C)cn2)S(=O)(=O)c2c(C)nn(C)c2C)cc1	36*	-1	9	-5	2
Clc1ccc([C@H]2OC[C@@]3(CNCc4ccccn4)CS[C@H](c4ccc(Cl)cc4)N23)cc1	x	-4	x	x	x
O/N=C/c1cccc[n+]1CCCCCC[n+]1ccccc1/C=N/O	x	-3	3	x	x
CC1CCN(S(=O)(=O)c2ccc(NC(=O)Cn3nnc(-c4ccccc4)n3)cc2)CC1	-25	-8	3	17*	1
CCn1cc(C(=O)O)c(=O)c2cc(F)c(N/N=C/c3ccccc3)cc21	7	5	13	16*	-2
COC(=O)CNC(=O)C1Nc2ccccc2C2C=CCC12 (centres undefined)	43*	6	12	0	1
CCOC(=O)COc1ccc(/C=C2/C(=O)NN(c3ccc(F)cc3)C2=O)cc1OC	6	-1	9	3	0
COc1ccc(-c2csc(NC(=O)CSc3nc4ccccc4c(=O)[nH]3)n2)cc1	-5	-1	8	17*	3
O=C(/C=C/c1ccco1)N(c1ccccn1)c1ccccn1	42*	14	1	-5	0
C#CCOCCOCCOCCNc1nc(N2CCN(C(=O)CCCCCCCCCCNC(=O)[C@H](CCCN=C(N)N)n3cc(C[C@@H](C)CC)nn3)CC2)nc(N2CCN(C(=O)CCCCCCCCCCNC(=O)[C@@H]([C@H](C)CC)n3cc(CCCCCN)nn3)CC2)n1	3	x	80*	71*	7
Cc1nn(-c2ccccn2)c2nc(-c3cccs3)cc(C(=O)NCc3ccco3)c12	-15	-1	15	17*	3
CCCCN1C(=N)N([C@@H](CCC)CN2CCC[C@H]2CN2C(N)=NC[C@@H]2Cc2ccccc2)C[C@H]1Cc1ccccc1	x	-14	34	x	x
O=C(Nn1cnnc1)c1ccc(Cl)cc1	5	-1	1	0	9.6*
COc1cc(C#Cc2c(-c3cncn3C)n(C)c3ccc(-c4cnc(OC)nc4)cc23)cc(OC)c1	x	-6	42*	6	3
CC(C)c1onc(C(=O)NCc2ccc(F)cc2)c1[N+](=O)[O-]	37*	2	6	0	2

Source: PubChem (several laboratories)
